Measurements as given in ChEMBL document CHEMBL1123083, “Synthesis and antiherpetic activity of (S)-, (R)-, and (+/-)-9-[(2,3-dihydroxy-1-propoxy)methyl]guanine, linear isomers of 2'-nor-2'-deoxyguanosine” (J Med Chem, 1985).
≈ marks a conversion by molar mass, not a printed value.

What was measured:
[1] = test system: Human alphaherpesvirus 1; assay: In vitro anti viral activity tested against HSV-1(Schooler) virus on Rabbit kidney cell cultures; 0.5-1.5; type: functional; conditions: Human alphaherpesvirus 1, kidney; read-out: ED50 (the source's name)
Outline: (§1)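 Confluent primary rabbit kidney monolayers were preincubated with serial drug dilutions in EMEM with 2% fetal calf serum and neomycin. They were then challenged with about 10 TCID50 of HSV-1 Schooler or HSV-2 Curtis and incubated at 37 °C. Cytopathology was scored on day 5. ED50 is the concentration preventing cytopathology in half of the infected cultures.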

[2] = test system: Human alphaherpesvirus 1; assay: Efficacy was evaluated against Oraficial HSV-1 infection in mice with lesions administered orally at dose 0.8 mg/kg per day; Tested mice 10; type: ADME, organism-based; parameters: route oral; conditions: mouse, in vivo, po
Outline: (§2)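 HSV-1 strain S inoculated in the orofacial area of mice as previously described. Half-daily doses given by gavage 8 h apart, starting 3 h after infection, for 7 days. On day 7 after infection, mice with lesions per group and average lesion score were recorded (95% confidence interval). Significance was judged against placebo-treated infected mice (p < 0.05).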

[3] = test system: Human alphaherpesvirus 1; assay: Efficacy was evaluated against Oraficial HSV-1 infection in mice with lesions administered topically at a dose 0.02 mg/kg per day.; type: ADME, organism-based; conditions: mouse, in vivo
Outline: (§3)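 Mice were infected orofacially with HSV-1 strain S. Each treatment was 10 μL of compound at the stated percent concentration in a hydroalcoholic vehicle. Application began 3 h after infection and was repeated at 3-h intervals: three treatments on day 1 and four on each of the next 2 days. Lesion incidence and average lesion score were read on day 7 (95% CI). Significance was judged against placebo (p < 0.05).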

[4] = test system: Human alphaherpesvirus 1; assay: Efficacy was evaluated against Oraficial HSV-1 infection in mice with lesions administered orally at a dose 50 mg/kg per day; Tested mice 10; type: organism-based; parameters: route oral; conditions: mouse, in vivo, po; outline: as §2
[5] = test system: Human alphaherpesvirus 1; assay: Efficacy was evaluated against Oraficial HSV-1 infection in mice with lesions administered orally at a dose 0.8 mg/kg per day.; type: ADME, organism-based; parameters: route oral; conditions: mouse, in vivo, po; outline: as §2
[6] = test system: Human alphaherpesvirus 1; assay: Efficacy was evaluated against Oraficial HSV-1 infection in mice with lesions administered orally at a dose 12.5 mg/kg per day; Tested mice 10; type: organism-based; parameters: route oral; conditions: mouse, in vivo, po; outline: as §2
[7] = test system: Human alphaherpesvirus 1; assay: Efficacy was evaluated against Oraficial HSV-1 infection in mice with lesions administered topically at a dose 0.25 mg/kg per day.; type: ADME, organism-based; conditions: mouse, in vivo; outline: as §3
[8] = test system: Human alphaherpesvirus 1; assay: Efficacy was evaluated against Systemic HSV-1 infection in mice at a daily dose of 3.1 mg/kg administered subcutaneously.; type: ADME, organism-based; parameters: dose 3.1 mg/kg, route subcutaneous; conditions: mouse, in vivo, sc
Outline: (§4)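 ICR/Ha mice (10–20 g, mixed sex) were infected intraperitoneally with 50–100 LD50 of HSV-1 Schooler. Subcutaneous dosing of 0.1 mL twice daily for 4 days started immediately after infection. Groups were of about 10 mice. Survival was recorded daily for 15 days and reported as survivors/total and mean survival time (95% CI). Transformed survival times were compared with placebo-treated infected mice (p < 0.05).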

[9] = test system: Human alphaherpesvirus 1; assay: Efficacy was evaluated against Systemic HSV-1 infection in mice at a daily dose of 0.8 mg/kg administered subcutaneously.; type: ADME, organism-based; parameters: dose 0.8 mg/kg, route subcutaneous; conditions: mouse, in vivo, sc; outline: as §4
[10] = test system: Human alphaherpesvirus 1; assay: Efficacy was evaluated against Systemic HSV-1 infection in mice at a daily dose of 3.1 mg/kg administered subcutaneously; Tested mice 10; type: ADME, organism-based; parameters: dose 3.1 mg/kg, route subcutaneous; conditions: mouse, in vivo, sc; outline: as §4
[11] = test system: Human alphaherpesvirus 1; assay: Efficacy was evaluated against Systemic HSV-1 infection in mice at a daily dose of 50 mg/kg administered orally.; type: ADME, organism-based; parameters: dose 50 mg/kg; conditions: mouse, in vivo, po
Outline: (§5)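 Mixed-sex ICR/Ha mice (10–20 g) were infected intraperitoneally with 50–100 LD50 of HSV-1 Schooler. Oral dosing of 0.1 mL twice daily for 7 days began immediately after infection. Groups were of about 10 mice. Deaths were recorded daily for 15 days, giving survivors/total and mean survival time with 95% CI. Significance was judged against placebo-treated infected mice using transformed survival times.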

[12] = test system: Human alphaherpesvirus 1; assay: Efficacy was evaluated against Oraficial HSV-1 infection in mice with lesions administered topically at a dose 0.02 mg/kg per day; Tested mice 10; type: ADME, organism-based; conditions: mouse, in vivo; outline: as §3
[13] = test system: Human alphaherpesvirus 1; assay: Efficacy was evaluated against Systemic HSV-1 infection in mice at a daily dose of 12.5 mg/kg administered subcutaneously; Tested mice 10; type: organism-based; parameters: dose 12.5 mg/kg, route subcutaneous; conditions: mouse, in vivo, sc; outline: as §4
[14] = test system: Human alphaherpesvirus 1; assay: Efficacy was evaluated against Oraficial HSV-1 infection in mice with lesions administered orally at a dose 3.1 mg/kg per day; Tested mice 10; type: organism-based; parameters: route oral; conditions: mouse, in vivo, po; outline: as §2
[15] = test system: Human alphaherpesvirus 1; assay: Efficacy was evaluated against Systemic HSV-1 infection in mice at a daily dose of 3.1 mg/kg administered orally.; type: ADME, organism-based; parameters: dose 3.1 mg/kg; conditions: mouse, in vivo, po; outline: as §5
[16] = test system: Human alphaherpesvirus 1; assay: Efficacy was evaluated against Oraficial HSV-1 infection in mice with lesions administered topically at a dose 0.06 mg/kg per day.; type: ADME, organism-based; conditions: mouse, in vivo; outline: as §3
[17] = test system: Human alphaherpesvirus 1; assay: Efficacy was evaluated against Systemic HSV-1 infection in mice at a daily dose of 12.5 mg/kg administered orally; Tested mice 9; type: organism-based; parameters: dose 12.5 mg/kg; conditions: mouse, in vivo, po; outline: as §5
[18] = test system: Human alphaherpesvirus 1; assay: Efficacy was evaluated against Oraficial HSV-1 infection in mice with lesions administered topically at a dose 1 mg/kg per day.; type: ADME, organism-based; conditions: mouse, in vivo; outline: as §3
[19] = test system: Human alphaherpesvirus 1; assay: Efficacy was evaluated against Systemic HSV-1 infection in mice at a daily dose of 0.8 mg/kg administered subcutaneously; Tested mice 10; type: organism-based; parameters: dose 0.8 mg/kg, route subcutaneous; conditions: mouse, in vivo, sc; outline: as §4
[20] = test system: Human alphaherpesvirus 1; assay: Evaluated for DNA polymerase inhibition activity against herpes simplex virus-1 (HSV-1); type: functional
Outline: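 Step II mixture supplied the phosphorylated test material. Step I: compound with HSV-1 thymidine kinase, 4 h, 37 °C. Step II: then HSV-1-infected HeLa crude extract plus GMP kinase, overnight, 30 °C. A 20 μL sample went to a 1 h, 37 °C DNA polymerase assay at pH 8 with activated salmon sperm DNA, 0.05 mM each dNTP ([³H]dTTP) and infected HeLa extract. (NH₄)₂SO₄ 0.1 M was present for the viral enzyme and omitted for the cellular polymerases. Read-out: TCA-precipitable radioactivity.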

[21] = test system: Human alphaherpesvirus 1; assay: Efficacy was evaluated against Systemic HSV-1 infection in mice at a daily dose of 3.1 mg/kg administered orally; Tested mice 10; type: organism-based; parameters: dose 3.1 mg/kg; conditions: mouse, in vivo, po; outline: as §5
[22] = test system: Human alphaherpesvirus 2; assay: In vitro anti viral activity tested against HSV-2(Curtis) virus on Rabbit kidney cell cultures; 1-3; type: functional; conditions: Human alphaherpesvirus 2, kidney; read-out: ED50 (the source's name); outline: as §1
[23] = test system: Human alphaherpesvirus 1; assay: Efficacy was evaluated against Oraficial HSV-1 infection in mice with lesions administered topically at a dose 0.25 mg/kg per day; Tested mice 10; type: ADME, organism-based; conditions: mouse, in vivo; outline: as §3
[24] = test system: Human alphaherpesvirus 1; assay: Efficacy was evaluated against Oraficial HSV-1 infection in mice with lesions administered orally at a dose 50 mg/kg per day.; type: ADME, organism-based; parameters: route oral; conditions: mouse, in vivo, po; outline: as §2
[25] = test system: Human alphaherpesvirus 1; assay: Efficacy was evaluated against Systemic HSV-1 infection in mice at a daily dose of 12.5 mg/kg administered orally.; type: ADME, organism-based; parameters: dose 12.5 mg/kg; conditions: mouse, in vivo, po; outline: as §5
[26] = test system: Human alphaherpesvirus 1; assay: Efficacy was evaluated against Oraficial HSV-1 infection in mice with lesions administered topically at a dose 1 mg/kg per day; Tested mice 10; type: ADME, organism-based; conditions: mouse, in vivo; outline: as §3
[27] = test system: Human alphaherpesvirus 1; assay: Efficacy was evaluated against Systemic HSV-1 infection in mice at a daily dose of 50 mg/kg administered orally; Tested mice 10; type: organism-based; parameters: dose 50 mg/kg; conditions: mouse, in vivo, po; outline: as §5
[28] = test system: Human alphaherpesvirus 1; assay: Efficacy was evaluated against Oraficial HSV-1 infection in mice with lesions administered orally at a dose 12.5 mg/kg per day.; type: ADME, organism-based; parameters: route oral; conditions: mouse, in vivo, po; outline: as §2
[29] = test system: Human alphaherpesvirus 1; assay: Efficacy was evaluated against Systemic HSV-1 infection in mice at a daily dose of 12.5 mg/kg administered subcutaneously.; type: ADME, organism-based; parameters: dose 12.5 mg/kg, route subcutaneous; conditions: mouse, in vivo, sc; outline: as §4
[30] = test system: Human alphaherpesvirus 1; assay: Efficacy was evaluated against Oraficial HSV-1 infection in mice with lesions administered topically at a dose 0.06 mg/kg per day; Tested mice 10; type: ADME, organism-based; conditions: mouse, in vivo; outline: as §3
[31] = test system: DNA polymerase (Homo sapiens); assay: Evaluated for DNA polymerase inhibition activity against HeLa cells.

SMILES: Nc1nc(O)c2ncn(COCC(O)CO)c2n1 (single isomer, unassigned; form 2)
- EC50 [1]: 0.5 µg/mL (≈ 1.96 µM)
- Mice with lesions [2]: 9
- Average lesion score [3]: 2.75
- Mice with lesions [4]: 1
- Average lesion score [5]: 3.45
- Mice with lesions [6]: 5
- Average lesion score [7]: 1.35
- Average survival [8]: 7.6 days
- Average survival [9]: 6.7 days
- Survivors [10]: 1
- Average survival [11]: 12.9 days
- Mice with lesions [12]: 9
- Survivors [13]: 4
- Mice with lesions [14]: 8
- Average survival [15]: 6.9 days
- Average lesion score [16]: 1.4
- Survivors [17]: 0
- Average lesion score [18]: 0.4
- Survivors [19]: 0
- Inhibition [20]: 57%
- Survivors [21]: 0
- EC50 [22]: 1 µg/mL (≈ 3.92 µM)
- Mice with lesions [23]: 5
- Average lesion score [24]: 0.15
- Average survival [25]: 8.1 days
- Mice with lesions [26]: 2
- Survivors [27]: 3
- Average lesion score [28]: 0.75
- Average survival [29]: 10.7 days
- Mice with lesions [30]: 6
- Inhibition [31]: 10%
